Source: PubChem
Rows were chosen to be rich in hits. Some 1.3% of all compounds tested hit in one or more screens of this group.
NR2E3 ag-1: activates human NR2E3 receptor | Q9Y5X4 | CHO-S Gal4-NCOR/VP16-NR2E3 two-hybrid, luciferase | inhibition of corepressor binding, % at 3.98 µM | 360,000 tested, 0.35% active;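 active means inhibition above the mean of all tested compounds plus 3 SD, cut at about 70% in these data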;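 further: 0% = DMSO with NR2E3 transfected cells and 100% = cells lacking NR2E3 construct; higher means lower luciferase signal from less NR2E3 corepressor binding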
Target sequence (Q9Y5X4 whole entry, looked up, the tested form may be a part): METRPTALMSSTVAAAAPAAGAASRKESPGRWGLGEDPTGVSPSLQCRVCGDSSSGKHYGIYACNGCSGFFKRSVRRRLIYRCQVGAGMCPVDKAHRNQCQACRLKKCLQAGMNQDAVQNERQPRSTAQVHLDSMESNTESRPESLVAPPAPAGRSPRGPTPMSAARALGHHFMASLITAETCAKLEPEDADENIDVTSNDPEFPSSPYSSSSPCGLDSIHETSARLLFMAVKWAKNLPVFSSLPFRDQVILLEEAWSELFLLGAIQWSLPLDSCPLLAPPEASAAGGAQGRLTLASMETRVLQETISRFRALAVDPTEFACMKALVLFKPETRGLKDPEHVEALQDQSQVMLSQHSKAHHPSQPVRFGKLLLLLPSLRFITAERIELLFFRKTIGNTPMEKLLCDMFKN
EP2 antag: inhibitors of human EP2 prostaglandin E2 receptor | inhibition, % at 25 µM | AID 1422 | 260,000 tested, 0.52% active | C6 glioma cells expressing human EP2, cAMP TR-FRET; cells stimulated with saturating PGE2 | P43116;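 active means percent inhibition above 40 after rounding to a whole number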;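 further: rat C6 glioma host cells with rolipram phosphodiesterase inhibitor present; the protocol text gives 20 µM as final concentration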
GASC-1 inh: human JMJD2C demethylase inhibition; Q9H3R0; GST-JMJD2C(1-420) H3K9me3 demethylation, DELFIA europium; inhibition, % at 2.35 µM; 330,000 tested, 0.069% active;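 active means more than half of a compound's replicate wells show inhibition beyond 50%, single wells judged on their own value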;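 further: signal counts dimethyl H3K9 product captured on neutravidin plate; 0% = median of DMSO wells and 100% = 0.3 times that DMSO median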
Furin inh: blocks human furin protease activity. purified furin, fluorogenic substrate cleavage. inhibition, % at 20 µM or 30 µM. 220,000 tested, 0.061% active. P09958; in the data active means inhibition above about 25%
EP2 mod: modulators of human EP2 prostaglandin E2 receptor; P43116; EP2-expressing cells, cAMP HTRF FRET, PGE2 co-stimulation; induction, % at 25 µM; 260,000 tested, 0.83% active; AID 940;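 active means compounds whose cAMP rise, as percent of the full-agonist control response, exceeds 60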;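 further: rat C6 glioma line stably carrying human EP2 under a CMV promoter; the protocol text gives 20 µM as final concentration; 100% = response of wells given 1 µM PGE2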
NR2E3 ag-2: NR2E3 (human) agonism; GST-NR2E3/biotin-RetCOR TR-FRET, 1536-well; inhibition of corepressor binding, % at 4.78 µM; 320,000 tested, 0.12% active; AID 2300;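 active means percent inhibition above the cutoff of mean plus 3 SD of all tested compounds, set per screening campaign, cut at about 20% in these data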;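 further: 0% = DMSO wells and 100% = biotin wells as full block of FRET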
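Material: NR2E3–RetCOR corepressor complex | Quantity: 1.35 nM GST-tagged NR2E3 final | Schedule: 5 h at 4 °C | Replication: Singlicate compound wells | Reagent: RetCOR corepressor, biotinylated, 7 nM | Controls: Biotin wells as high control, 0.6% DMSO wells as low control | Signal: TR-FRET, Eu(K)-anti-GST donor, streptavidin-D2 acceptor, ex 340, em 617/671 nm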
EP2 cAMP induct: human EP2 receptor cAMP induction, negative in counter-screens; 1,300 tested, 47% active; AID 1080; calls only at 20 µM (by protocol); C6 glioma EP2 cells, cAMP HTRF induction; plus low (about EC15) PGE2 agonist; shares compounds with EP2 mod;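 active means cAMP induction above 50% in the main assay while under 30% in all four parallel counter assays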;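 further: rat C6 glioma cells stably expressing human EP2 receptor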
* marks the source's active call; other numbers are inactive results; i = inactive; nt = not tested or not shown; + = active, no number.

SMILES	NR2E3 ag-1	EP2 antag	GASC-1 inh	Furin inh	EP2 mod	NR2E3 ag-2	EP2 cAMP induct
Cn1ccnc1C1(O)CC2CCC(C1)N2C(=O)NC1CCCCC1 (stereo unspecified)	nt	nt	nt	nt	-30	nt	nt
O=c1[nH]cnc2c1ncn2[C@@H]1O[C@H](CO)[C@@H](O)[C@H]1O	-8	9	-6	-13	23	5	nt
N#CC1=C(S)N(c2ccccc2)C2(CCCCC2)NC1=O	-7	13	-3	-10	71*	0	i
Cc1cc(C)nc(SCc2nnc(SCC#N)n2-c2cccc(Cl)c2)n1	-6	-4	-1	-14	51	5	i
Cc1nc(NC(=O)c2ccc(Br)cc2)sc1C(=O)Nc1ccc2c(c1)CCC2	nt	12	nt	nt	-10	nt	nt
Cn1c(=O)[nH]c(=O)c2c1nc(CN1CCN(c3cccc(Cl)c3)CC1)n2Cc1ccccc1Cl	-21	6	0	-18	69*	2	i
COc1cc(-c2nn3c(C4CCCCC4)nnc3s2)cc(OC)c1OC	12	3	-4	-25	-1	2	nt
COCCn1nnnc1C(c1cc2ccc(OC)cc2[nH]c1=O)N1CCc2ccccc21 (stereo unspecified)	nt	8	nt	nt	-76	nt	nt
Cc1ccc(S(=O)(=O)/C(C#N)=C/c2c(N3CCN(C)CC3)nc3ccccn3c2=O)cc1	-1	11	-18	0	22	2	nt
OC1(c2ccc(Br)cc2)CN(c2ccccc2)C2=[N+]1CCS2 (stereo unspecified)	16	14	5	-25	75*	-1	+
O=C(Nc1ccccc1N1CCCC1)c1cc2ccccc2o1	-38	nt	-14	-7	91*	1	+
CCc1ccccc1NC(=S)N(Cc1ccco1)C(C)c1cccs1 (stereo unspecified)	-4	4	-2	-17	60	-1	i
CCOc1ccccc1NC(=O)c1c(Br)cnn1C	-12	3	-1	-4	69*	-1	i
CCCC1=C(C(=O)OCC)C(c2cccs2)C(C#N)=C(N)O1 (stereo unspecified)	-10	11	0	-22	63*	1	i
COc1ccc(C(C(=O)NC2CCCCC2)N(C(=O)c2ccco2)c2ccc(C)cc2)cc1OC (stereo unspecified)	nt	8	nt	nt	-61	nt	nt
O=C(Nc1ccc(S(=O)(=O)N2CCOCC2)cc1)c1ccc(S(=O)(=O)N2CCOCC2)cc1	17	nt	-2	nt	nt	1	nt
O=C(C1CCC(CNS(=O)(=O)c2cccs2)CC1)N1CCCCC1 (stereo unspecified)	-9	26	5	5	-18	0	nt
Cc1cccc(OCC(=O)Oc2ccc(Cl)cc2)c1	1	nt	0	nt	nt	1	nt
Cn1ncc2c1CCc1sc(NC(=O)Cc3ccc(Cl)cc3Cl)nc1-2	nt	11	nt	nt	-69	nt	nt
COc1ccc(C2=Nn3c(nnc3C3CCCCC3)SC2)cc1OC	35	5	3	-9	77*	-1	+
CCCCC(=O)Nc1sc2c(c1C(=O)OCC)CCC(C=O)=C2Cl	8	5	-10	-8	63*	3	+
Cn1c(=O)[nH]c(=O)c2c1nc(CN1CCN(c3cccc(Cl)c3)CC1)n2CCCc1ccccc1	-2	6	0	-27	70*	4	+
Cc1ccc(C2CC2c2n[nH]c(=S)n2-c2ccc(C)cc2)cc1 (stereo unspecified)	-1	2	-5	6	58	0	i
Cc1cc2nc(C3CCCN3C(=O)c3n[nH]c4c3CCC4)[nH]c2cc1C (stereo unspecified)	nt	nt	nt	nt	-12	nt	nt
COc1ccc(N2CCN(c3nc4c(c(=O)n(C)c(=O)n4C)n3Cc3ccccc3)CC2)cc1	-22	-1	-6	-8	69*	4	i
SMILES	NR2E3 ag-1	EP2 antag	GASC-1 inh	Furin inh	EP2 mod	NR2E3 ag-2	EP2 cAMP induct
CCCCNCC(=O)Nc1sc(C)c(C)c1C(=O)OCC	-6	3	0	-21	53	1	i
CCOC(=O)c1c(NC(=O)Cn2nnc3ccccc32)sc2c1CCC(C)C2 (stereo unspecified)	-20	11	2	-29	50	-1	i
COC(=O)c1sccc1OCc1cccc(OC)c1	-24	2	5	-20	7	-4	nt
CC(C)(C)c1ncc(C(=O)Nc2cccc(-c3csnn3)c2)cn1	nt	35	nt	nt	-88	nt	nt
O=C(CCC1CCCCC1)Nc1ccc(Cl)cn1	nt	5	nt	nt	9	nt	nt
COc1ccccc1-c1nnc2sc(-c3cc4ccccc4o3)nn12	-31	nt	-5	-6	77*	1	+
C=CCC(NCc1ccccc1)c1ccc(Cl)cc1 (stereo unspecified)	-28	1	-5	-22	72*	2	i
O=C(O)c1ccc(-c2nc(-c3cccc(C(F)(F)F)c3)cs2)cc1	-60	7	21	-18	70*	nt	+
COc1ccc(OCc2nnc(SCc3cc(=O)[nH]c4c(C)cc(C)cc34)o2)cc1	nt	12	nt	nt	-75	nt	nt
CCn1c(Cc2ccccc2)nnc1SCC(=O)N1CCCC1	nt	3	nt	nt	-14	nt	nt
CCC(=O)N(CCC(Cc1ccccc1)c1ccco1)Cc1ccco1 (stereo unspecified)	-8	9	1	-4	77*	1	i
COc1cccc2[nH]c3c(N4CCC(C)CC4)ncnc3c12	-11	6	-13	-4	80*	5	+
O=C1C=CC(=Nc2ccc3c(c2)C(=O)c2ccccc2-3)O1	-8	nt	nt	nt	nt	nt	nt
O=C(NCc1ccc(F)cc1)c1ccccc1OCc1ccccc1	11	3	1	8	81*	1	+
Cc1occc1-c1nnc(SCC(=O)NC(C)(C)C)n1C	nt	10	nt	nt	15	nt	nt
CCC(c1nnnn1CC1CCCO1)N(Cc1ccc(C)cc1)Cc1cc2cc(C)ccc2[nH]c1=O (stereo unspecified)	nt	9	nt	nt	53	nt	nt
COC(=O)c1cc2ccsc2n1Cc1ccccc1F	2	11	-8	-32	71*	2	+
CCOC(=O)CCSc1nc(-c2ccc3c(c2)OCO3)cc(C(F)(F)F)c1C#N	1	12	2	-25	31	-2	nt
Cc1cc(SC(C)C(=O)O)nc2ccccc12 (stereo unspecified)	-20	12	-25	-16	68*	8	i
O=C(Nc1nc2ccccc2s1)c1c(O)c2cccc3c2n(c1=O)CCC3	nt	11	nt	nt	-7	nt	nt
COc1ccc(C(=O)O)cc1Cn1nc(C)cc1C	nt	7	nt	nt	0	nt	nt
